The results in this text go back to ChEMBL document CHEMBL2176871, “Development of ligands at γ-aminobutyrric acid type A (GABAA) receptor subtype as new agents for pain relief” (Bioorg Med Chem, 2011).

Data set [1] is described as follows: Displacement of [3H]Ro151788 from GABA(A)/BzR in bovine cerebral cortex membrane. Format: cell membranes, Bos taurus. The procedure, abridged:
(§1)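 Bovine cerebral cortex membranes in 50 mM Tris-citrate pH 7.4; [3H]flumazenil displacement. Compounds first tested at a fixed 10 µM; Ki determined only when inhibition exceeded 80%, using at least six concentrations. Five experiments run in triplicate; IC50 obtained by iterative curve fitting and converted to Ki with the Cheng–Prusoff equation.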
A general note: In a radioligand displacement assay an active substance lowers the binding of a labelled ligand.

The subject of data set [2] is Rattus norvegicus. Nature of the data set: Antinociceptive activity in Sprague-Dawley rat mononeuropathy pain model assessed as increase in injured paw pressure at 30 mg/kg, po after 45 mins by paw pressure test relative to non-treated control. Type of data set: functional. The gist of the method:
(§2)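 Chronic constriction injury: loose ligatures placed on the common sciatic nerve under chloral hydrate; contralateral sham dissection. Tested 14 days after surgery. Paw pressure applied at 32 g/s; threshold taken as the force causing the first struggle; cut-off 250 g; pretest outliers (<40 g or >75 g) excluded. Oral dosing in 10 ml/kg; read at 15, 30 and 45 min; compared with a CMC-treated group.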

For data set [3], the system named is Rattus norvegicus. Briefly: Antinociceptive activity in Sprague-Dawley rat mononeuropathy pain model assessed as increase in injured paw pressure at 30 mg/kg, po after 30 mins by paw pressure test relative to non-treated control. Type of data set: functional. The gist of the method:
as §2

Data set [4] concerns Rattus norvegicus. Briefly: Antinociceptive activity in Sprague-Dawley rat mononeuropathy pain model assessed as increase in injured paw pressure at 30 mg/kg, po after 15 mins by paw pressure test relative to non-treated control. Format: functional. The procedure, abridged:
as §2

Data set [5] relates to Rattus norvegicus. Nature of the data set: Toxicity in Sprague-Dawley rat mononeuropathy pain model assessed as effect on contralateral paw pressure at 30 mg/kg, po after 45 mins by paw pressure test. Conditions: in vivo, 0.75 h. Format: organism-based. More on the design: dose 30 mg/kg, route oral. The gist of the method:
(§3)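 Same sciatic-ligation rat model, 14 days after surgery. Threshold measured on the non-operated contralateral hind paw by analgesimeter at 32 g/s; first-struggle endpoint; 250 g cut-off; pretest rats outside 40–75 g rejected. Compound given po in 10 ml/kg; readings at 15, 30 and 45 min.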

Data set [6] relates to Rattus norvegicus. Nature of the data set: Toxicity in Sprague-Dawley rat mononeuropathy pain model assessed as effect on contralateral paw pressure at 30 mg/kg, po after 30 mins by paw pressure test. Format: organism-based. More on the design: dose 30 mg/kg, route oral. Conditions: in vivo, 0.5 h. The procedure, abridged:
as §3

The test system of data set [7] is Rattus norvegicus. Nature of the data set: Toxicity in Sprague-Dawley rat mononeuropathy pain model assessed as effect on contralateral paw pressure at 30 mg/kg, po after 15 mins by paw pressure test. More on the design: dose 30 mg/kg, route oral. Conditions: in vivo, 0.25 h. Format: organism-based. The procedure, abridged: as §3
The species entered for data set [8] is Bos taurus. Nature of the data set: Displacement of [3H]Ro151788 from GABA(A)/BzR in bovine cerebral cortex membrane at 10 uM. Type of data set: cell membranes. The procedure, abridged: as §1
Data set [9] relates to Mus musculus. Briefly: Anxiolytic activity in ip dosed Swiss albino mouse pain model after 30 mins by light/dark box test. Type of data set: functional, organism-based. The gist of the method:
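Male Swiss albino mice were tested in a light/dark box 30 min after dosing. Read-outs were transfers between compartments and time spent in the illuminated side. Dose volume was 10 ml/kg. Results are means ± SEM of 8 mice.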

For data set [10], the system named is Mus musculus. Nature of the data set: Anxiolytic activity in ip dosed Swiss albino mouse pain model after 30 mins by light/dark box test in presence of flumazenil. Format: functional, organism-based. The gist of the method:
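Light/dark box test in male Swiss albino mice, with drug given 30 min before testing and flumazenil 100 mg/kg i.p. co-administered before the test. Read-outs were transfers between compartments and time in the lit side. Results are means ± SEM of 8 mice.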

The test system of data set [11] is Mus musculus. Briefly: Antihyperalgesic activity Swiss albino mouse […] assessed as licking latency time at 30 mg/kg, po after 60 mins by hot plate test (reference value: 16.6 +/- 0.8 secs). Format: functional. The procedure, abridged:
(§4)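 Hot plate at 52.5 ± 0.1 °C in non-diabetic male Swiss mice. Latency to licking of fore or hind paws was timed before dosing and every 15 min up to 60 min after oral dosing. Mice with pretest latencies below 12 s or above 18 s were excluded. Cut-off was 45 s.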
(In general: Hot-plate and tail-flick tests time the reaction to a heat stimulus.)

Data set [12] concerns Mus musculus. Briefly: Antihyperalgesic activity against streptozotocin-induced hyperalgesia in Swiss albino mouse […] assessed as licking latency time at 30 mg/kg, po after 45 mins by hot plate test (reference value: 8.8 +/- 0.7 secs). Format: functional.
Data set [13] deals with Mus musculus. Nature of the data set: Antihyperalgesic activity Swiss albino mouse […] assessed as licking latency time at 30 mg/kg, po after 45 mins by hot plate test (reference value: 16.6 +/- 0.8 secs). Format: functional. The gist of the method:
as §4

Data set [14] relates to Mus musculus. Briefly: Antihyperalgesic activity against streptozotocin-induced hyperalgesia in Swiss albino mouse […] assessed as licking latency time at 30 mg/kg, po after 30 mins by hot plate test (reference value: 8.8 +/- 0.7 secs). Type of data set: functional.
The test system of data set [15] is Mus musculus. Nature of the data set: Antihyperalgesic activity Swiss albino mouse […] assessed as licking latency time at 30 mg/kg, po after 30 mins by hot plate test (reference value: 16.6 +/- 0.8 secs). Type of data set: functional. The procedure, abridged:
as §4

For data set [16], the system named is Mus musculus. Nature of the data set: Antihyperalgesic activity against streptozotocin-induced hyperalgesia in Swiss albino mouse […] assessed as licking latency time at 30 mg/kg, po after 15 mins by hot plate test (reference value: 8.8 +/- 0.7 secs). Type of data set: functional.
Data set [17] relates to Mus musculus. Nature of the data set: Antihyperalgesic activity Swiss albino mouse […] assessed as licking latency time at 30 mg/kg, po after 15 mins by hot plate test (reference value: 16.6 +/- 0.8 secs). Type of data set: functional. The procedure, abridged: as §4
The subject of data set [18] is Mus musculus. Nature of the data set: Anxiolytic-like activity in Swiss albino mouse at 30 mg/kg, po after 30 mins by light/dark box test. Type of data set: functional, organism-based. Details: dose 30 mg/kg. The gist of the method: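 Male Swiss mice tested in a two-compartment light/dark box. Transfers between compartments and time spent in the lit side recorded. Compound given po 30 min before testing, in 10 ml/kg; flumazenil given i.p. for antagonism; 8 mice per group.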

Data set [19] has as its system Mus musculus. Nature of the data set: Antihyperalgesic activity against streptozotocin-induced hyperalgesia in Swiss albino mouse […] assessed as licking latency time at 30 mg/kg, po after 60 mins by hot plate test (reference value: 8.8 +/- 0.7 secs). Format: functional.
Data set [20] relates to Mus musculus. Nature of the data set: Analgesic activity in Swiss albino mouse abdominal constriction model assessed as decrease in number of acetic acid-induced writhing at 30 to 60 mg/kg, po after 30 mins. Format: functional, organism-based. The note with it: Abdomen. The procedure, abridged: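 Male Swiss albino mice (23–30 g). Compounds given po in 1% CMC vehicle 30 min before the test. Acetic acid 0.6% injected i.p. at 10 ml/kg. Stretching movements were counted for 10 min, starting 5 min after the acetic acid injection. 8–15 mice per group.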

Data set [21] has as its system Mus musculus. Briefly: Anticonvulsant activity in Swiss albino mouse […] assessed as protection against intraperitoneally administered pentylenetetrazol-induced seizures at 10 mg/kg, po after 30 mins. Type of data set: functional. The procedure, abridged: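 Male Swiss albino mice. Compounds given po and PTZ 90 mg/kg injected 30 min later; PTZ was dissolved in 0.9% NaCl saline. Clonic generalized convulsions were recorded over 30 min. Each value is the mean of 10 mice. The methods give the PTZ route as s.c. and the table footnote gives it as ip.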

Activity calls are given as the source filed them.

A word on the Ki: it is a measure of affinity in units of concentration, obtained from inhibition or displacement. As usually defined, the inhibition is the relative decrease from the control value, in per cent. High values mean a strong effect, low ones a weak effect.

On to `[O-][n+]1nc2c(I)cnn2c2cc(Cl)ccc21`, for which affinity in [1] was put at a Ki of 22.8 nM.

Take `[O-][n+]1nc2c(I)cnn2c2cc(OCc3ccccc3)ccc21`: the Activity came to 36.4 g in [2]; 46.5 g in [3]; 37.1 g in data set [4]; 65.1 g in data set [5]; 59.2 g in data set [6]; 62.7 g in [7].

In [8], `Cc1cnn2c1nnc1ccc(OCc3ccccc3)cc12` showed an inhibition above 80%. For the same molecule, in data set [1], the affinity, expressed as Ki, was 1.6 nM.

With `O=C(OCc1cccs1)c1cnn2c1n[n+]([O-])c1ccc(Cl)cc12`, affinity in data set [1] was put at a Ki of 6.8 nM. Besides, the Activity came out at 32.8 g in data set [2]; 35.2 g in [3]; 33.6 g in data set [4]; 60.9 g in data set [5]; 57.8 g in data set [6]; 59.3 g in data set [7].

Consider `[O-][n+]1nc2c(I)cnn2c2cc(NCc3ccc(Cl)cc3)ccc21`, for which the inhibition in data set [8] is above 80%. Also, the Ki in data set [1] was determined as 2.44 nM.

As for `Cc1cnn2c1nnc1ccc(NCc3ccccc3)cc12`, the inhibition in data set [8] was above 80%. The molecule also came in with a Ki in data set [1] of 2.78 nM.

As to `CN1C(=O)CN=C(c2ccccc2)c2cc(Cl)ccc21`, the result in data set [9] was Active. Also, in data set [10], the result was inactive.

On to `CN(Cc1ccccc1)c1ccc2c(c1)n1ncc(I)c1n[n+]2[O-]`, for which, in [8], the inhibition was above 80%. The Time in [11] is on record as 17.9 s; in data set [12], 10.4 s; in data set [13] it was 18.3 s; in [14], 11.8 s; in [15], 16.8 s; in [16], 10.1 s. Moreover, the Time in data set [17] was 17.3 s; in [19], 11.1 s. The result in data set [18] was Active. For the same molecule, in data set [1], the affinity corresponds to a Ki of 1.02 nM. For the same molecule, the result in [20] was inactive. The Activity in [21] amounted to 10%; in data set [2] it was 28.5 g; in [3] it was 26.5 g; in data set [4] it was 29.2 g; in [5], 60.8 g; in [6], 62.8 g. The Activity in data set [7] was 61.7 g.

For `O=C(c1cccs1)c1cnn2c1n[n+]([O-])c1ccc(Oc3ccccc3)cc12`, the Activity came to 43.2 g in data set [2]; 38.4 g in [3]; 37.7 g in [4]; 61.2 g in data set [5]; 57.8 g in data set [6]; 60.6 g in [7].
